Assay results reported in ChEMBL document CHEMBL4342526, “Exploration of the Structural Space in 4(3H)-Quinazolinone Antibacterials” (J Med Chem, 2020).
Values after ≈ are worked out from the molar mass of the structure shown.

Legend:
[1] = system: Staphylococcus aureus; test: Antibacterial activity against Staphylococcus aureus ATCC 29213 measured after 16 to 20 hrs in presence of bovine serum albumin by microdilution method; format: functional
How it was run: (§1)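 S. aureus ATCC29213 MIC was run by CLSI microdilution in cation-adjusted Mueller–Hinton broth plus 2% NaCl, with and without 0.5% bovine serum albumin. Compounds were two-fold serially diluted in triplicate, inoculum was 5 × 10^5 CFU/mL, and plates were incubated at 37 °C for 16–20 h. The endpoint was the lowest concentration with no visible growth.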

[2] = system: Staphylococcus aureus; test: Antibacterial activity against clindamycin/erythromycin/spectinomycin-resistant mec-positive Staphylococcus aureus NRS70 measured after 16 to 20 hrs by microdilution method; format: functional
How it was run: (§2)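 CLSI broth microdilution; two-fold serial compound dilutions in triplicate in cation-adjusted Mueller–Hinton broth with 2% NaCl, inoculum 5 × 10^5 CFU/mL; 37 °C for 16–20 h; MIC = lowest concentration with no visible growth.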

[3] = system: HeLa; test: Cytotoxicity against human HeLa cells assessed as reduction in cell viability measured after 16 hrs by XTT assay; format: cell-based
How it was run: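 HeLa cells (ATCC CCL-2), run in triplicate. Viability was read by XTT, and IC50 was obtained by nonlinear regression.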

[4] = system: Staphylococcus aureus; test: Selectivity ratio of MIC for Staphylococcus aureus ATCC 29213 in presence of bovine serum albumin to MIC for Staphylococcus aureus ATCC 29213 in absence of bovine serum albumin; format: functional; how it was run: as §1
[5] = system: Staphylococcus epidermidis; test: Antibacterial activity against Staphylococcus epidermidis ATCC 35547 measured after 16 to 20 hrs by microdilution method; format: functional; how it was run: as §2
[6] = system: Staphylococcus haemolyticus; test: Antibacterial activity against Staphylococcus haemolyticus ATCC 29970 measured after 16 to 20 hrs by microdilution method; format: functional
How it was run: (§3)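 CLSI broth microdilution: two-fold serial dilutions in triplicate in cation-adjusted Mueller–Hinton broth with 2% NaCl, inoculum 5 × 10^5 CFU/mL, incubated at 37 °C for 16–20 h. MIC is the lowest concentration preventing visible growth.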

[7] = system: Streptococcus pneumoniae; test: Antibacterial activity against Streptococcus pneumoniae ATCC 49619 measured after 16 to 20 hrs by microdilution method; format: functional; how it was run: as §3
[8] = system: Clostridioides difficile; test: Antibacterial activity against Clostridium difficile ATCC 43255 measured after 16 to 20 hrs by microdilution method; format: functional
[9] = system: Bacillus licheniformis; test: Antibacterial activity against Bacillus licheniformis ATCC 12759 measured after 16 to 20 hrs by microdilution method; format: functional; how it was run: as §3
[10] = Protein binding in human plasma at 10 uM measured after 6 hrs UV-UPLC based rapid equilibrium dialysis method; format: ADME, cell-free
How it was run: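 Rapid equilibrium dialysis: human plasma was cleared by centrifugation and spiked from a 1 mM DMSO stock to a final 10 μM, against 0.1 M PBS pH 7.4. Dialysis ran 6 h at 37 °C with orbital shaking. Buffer (free) and plasma (total) aliquots were mixed with internal standard in acetonitrile and measured by UPLC-UV at 285 nm. B% = (Cp−Cf)/Cp×100.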

[11] = AUC (0 to last) in ICR mouse at 10 mg/kg, iv by UV-UPLC analysis; format: ADME, organism-based; parameters: dose 10 mg/kg, time 0 - last, route intravenous; conditions: in vivo
How it was run: (§4)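 Female ICR mice, 6–8 weeks old, 20–25 g. Each received 50 μL by tail-vein injection (5 or 10 mg/kg) of a filter-sterilized 2 or 4 mg/mL solution in 20% DMSO/10% Tween-80/70% water. Terminal blood was collected and plasma harvested by centrifugation. Plasma was precipitated with acetonitrile containing internal standard, and the supernatant was analyzed by C18 UPLC with UV detection at 285 nm.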

[12] = AUC (0 to infinity) in ICR mouse at 10 mg/kg, iv by UV-UPLC analysis; format: ADME, organism-based; parameters: dose 10 mg/kg, time infinity, route intravenous; conditions: in vivo; how it was run: as §4
[13] = Elimination half life in ICR mouse at 10 mg/kg, iv by UV-UPLC analysis; format: ADME, organism-based; conditions: in vivo; how it was run: as §4
[14] = Volume of distribution in ICR mouse at 10 mg/kg, iv by UV-UPLC analysis; format: ADME, organism-based; conditions: in vivo; how it was run: as §4
[15] = AUC (0 to last) in ICR mouse at 10 mg/kg, po administered via gavage by UV-UPLC analysis; format: ADME, organism-based; parameters: dose 10 mg/kg, time 0 - last, route oral; conditions: in vivo
[16] = Oral bioavailability in ICR mouse at 10 mg/kg administered via gavage by UV-UPLC analysis; format: ADME, organism-based; conditions: in vivo
[17] = Time at which plasma concentration stays above in vitro MIC for clindamycin/erythromycin/spectinomycin-resistant mec-positive Staphylococcus aureus NRS70 in ICR mouse at 10 mg/kg, iv; format: ADME, organism-based; conditions: in vivo
How it was run: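 Female ICR mice given single iv tail-vein dose (50 μL of 2 or 4 mg/mL in 20% DMSO/10% Tween-80/70% water); terminal blood at 5, 40 min, 2, 4, 8 h, n = 2 per time point; plasma acetonitrile-precipitated with internal standard, UPLC-UV 285 nm on C18; time above MIC read from concentration profile.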

[18] = system: Staphylococcus aureus; test: Bacteriostatic activity against clindamycin/erythromycin/spectinomycin-resistant mec-positive Staphylococcus aureus NRS70 assessed as log reduction in bacterial count at 0.5 to 16 times MIC by time-kill assay; format: functional
[19] = biological target: T1, MecA (Staphylococcus aureus) (UniProt Q7DHH4); test: Binding affinity to PBP2a in clindamycin/erythromycin/spectinomycin-resistant mec-positive Staphylococcus aureus NRS70 assessed potentiation of piperacillin and tazobactam-induced bactericidal activity by measuring log reduction in bacterial count at 0.5 times MIC measured after 24 hrs by time-kill assay
T1 sequence (whole entry): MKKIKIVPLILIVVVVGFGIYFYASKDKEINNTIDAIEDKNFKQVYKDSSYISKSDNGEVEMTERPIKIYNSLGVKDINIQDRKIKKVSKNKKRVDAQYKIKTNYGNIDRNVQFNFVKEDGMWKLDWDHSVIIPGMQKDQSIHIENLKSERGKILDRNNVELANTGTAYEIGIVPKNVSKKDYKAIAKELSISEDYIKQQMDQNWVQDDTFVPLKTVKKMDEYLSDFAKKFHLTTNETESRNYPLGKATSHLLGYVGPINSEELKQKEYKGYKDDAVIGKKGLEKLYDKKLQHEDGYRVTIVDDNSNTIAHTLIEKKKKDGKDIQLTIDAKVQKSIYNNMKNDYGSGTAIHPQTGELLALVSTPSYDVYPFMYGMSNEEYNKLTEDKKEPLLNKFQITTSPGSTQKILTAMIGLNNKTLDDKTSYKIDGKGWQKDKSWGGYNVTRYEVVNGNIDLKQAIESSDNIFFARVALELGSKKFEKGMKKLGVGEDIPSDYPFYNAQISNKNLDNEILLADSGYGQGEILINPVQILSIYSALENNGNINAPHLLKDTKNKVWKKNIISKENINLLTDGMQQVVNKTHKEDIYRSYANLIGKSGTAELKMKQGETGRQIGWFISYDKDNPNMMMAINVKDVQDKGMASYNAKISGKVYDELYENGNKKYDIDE

[20] = system: Staphylococcus aureus; test: Bactericidal activity against methicillin resistant Staphylococcus aureus NRS70 infected in ICR mouse model of neutropenic thigh infection assessed as log reduction in bacterial count in thigh at 40 mg/kg, sc administered at 8 hrs interval for 3 times starting from 1 hr post infection and measured 24 hrs post infection; format: functional
How it was run: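 Female ICR mice (6–8 weeks, 20–25 g) made neutropenic with cyclophosphamide 200 mg/kg ip at 4 and 1 days pre-infection; 0.1 mL NRS70 at 1 × 10^6 CFU/mL in brain heart infusion injected into right thigh; drug in 10% DMSO/90% water sc every 8 h ×3 from 1 h post-infection; thigh CFU counted at 24 h; n = 8/group; mean ± SEM, one-way ANOVA with Tukey test.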

## N#Cc1ccc(/C=C/c2nc3ccccc3c(=O)n2-c2cc(C(=O)O)ccc2F)cc1
[1]
  MIC: 2 µg/mL
[2]
  MIC: 0.5 µg/mL (≈ 1.22 µM)
[3]
  IC50: 62 µg/mL (≈ 151 µM)
[4]
  selectivity ratio: <=4
[5]
  MIC: 0.25 µg/mL (≈ 0.608 µM)
[6]
  MIC: 4 µg/mL (≈ 9.72 µM)
[7]
  MIC: 8 µg/mL (≈ 19.4 µM)
[8]
  MIC: 128 µg/mL (≈ 311 µM)
[9]
  MIC: > 128 µg/mL
[10]
  PPB: 95.4%
[11]
  AUClast: 1290 µg·min/mL
[12]
  AUC(0-inf): 22000 ng·h/mL
[13]
  beta t1/2: 13.7 h
[14]
  Vd: 0.19 L/kg
[15]
  AUClast: 840 µg·min/mL
[16]
  F: 65%
[17]
  T>MIC: 4 h
[18]
  log(activity): <3
[19]
  log(activity): > 3
[20]
  log(activity): 0.78
